The subject of assay [1] is MCF7. In words: Cytotoxicity against human MCF7 cells after 48 hrs by SRB assay. Format: functional, cell-based. As to conditions: MCF7, 48 h. In outline:
(§1)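 NCI sulforhodamine B protocol. Cells were grown in high-glucose DMEM with 5% FBS and seeded per well at 4 × 10^3 (HT-29), 3.5 × 10^3 (M21) or 3 × 10^3 (MCF-7), then allowed 24 h to attach. Serial dilutions from 200 μM to 780 nM final were applied in DMSO <0.5% for 48 h. Cells were fixed with cold TCA (10% final) and stained with SRB, with absorbance read at 530–568 nm. Growth inhibition was computed against day-0 plates, giving the 50% inhibitory concentration. At least two experiments in triplicate, CV <10%.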
A general note: In SRB staining, fixed cells bind dye roughly in proportion to their protein.

Assay [2] has as its system Jurkat. Kind of assay: Cell cycle arrest in human Jurkat E6-1 cells assessed as accumulation at G0/G1 phase at 28 uM after 24 hrs by FACS flow cytometry. It counts as functional. The method, boiled down:
(§2)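 Jurkat E6 cells cultured in RPMI 1640 with 10% FBS at 37 °C, 5% CO2. Compounds serially diluted in medium, starting 50% above the M21 IC50. 4.0 × 10^5 cells were exposed for 24 h. Cells were washed with PBS, chicken red blood cells added as internal standard, and fixed in ice-cold EtOH. After 1 h on ice in PBS with 1 μg/mL DAPI, phase distribution was read by flow cytometry. DMSO-treated cells served as control.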
(Flow cytometry measures light scatter and fluorescence of single cells or particles in a stream.)

In assay [3] the test system is Jurkat. In words: Cell cycle arrest in human Jurkat E6-1 cells assessed as accumulation at G2/M phase at 28 uM after 24 hrs by FACS flow cytometry. It counts as functional. The method, boiled down: (§3)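 Jurkat E6 cells grown in RPMI 1640 with 10% FBS at 37 °C, 5% CO2. Compounds were serially diluted in medium starting 50% above the M21 IC50. 4.0 × 10^5 cells were exposed for 24 h, then washed and spiked with chicken red blood cells as internal standard. Cells were fixed in ice-cold ethanol, stained with 1 μg/mL DAPI on ice for 1 h, and phase distribution was read by flow cytometry. The control was 0.5% DMSO.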

Assay [4] relates to Jurkat. In words: Cell cycle arrest in human Jurkat E6-1 cells assessed as accumulation at S phase at 28 uM after 24 hrs by FACS flow cytometry. It counts as functional. In outline: (§4)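 Jurkat E6 T-lymphoblasts in RPMI 1640 with 10% FBS, 37 °C, 5% CO2. […] Chicken red blood cells were added as internal standard. Cells were fixed in ice-cold EtOH and stained with 1 μg/mL DAPI on ice for 1 h before flow cytometry of phase distribution. Vehicle control was 0.5% DMSO.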

Assay [5] concerns HT-29. Kind of assay: Cytotoxicity against human HT-29 cells after 48 hrs by SRB assay. As to conditions: HT-29, 48 h. Format: functional, cell-based. In outline:
as §1

Assay [6] relates to M21. Kind of assay: Cytotoxicity against human M21 cells after 48 hrs by SRB assay. It counts as functional, cell-based. The settings on record: M21, 48 h. In outline:
as §1

The test system of assay [7] is Jurkat. Kind of assay: Cell cycle arrest in human Jurkat E6-1 cells assessed as accumulation at G0/G1 phase at 16 uM after 24 hrs by FACS flow cytometry. Format: functional. In outline:
as §2

Assay [8] has as its system Jurkat. In words: Cell cycle arrest in human Jurkat E6-1 cells assessed as accumulation at G2/M phase at 16 uM after 24 hrs by FACS flow cytometry. It counts as functional. In outline:
as §2

Assay [9] deals with Jurkat. Kind of assay: Cell cycle arrest in human Jurkat E6-1 cells assessed as accumulation at S phase at 16 uM after 24 hrs by FACS flow cytometry. It counts as functional. The method, boiled down: as §3
For assay [10], the system named is Jurkat. Kind of assay: Cell cycle arrest in human Jurkat E6-1 cells assessed as accumulation at G0/G1 phase at 48 uM after 24 hrs by FACS flow cytometry. Format: functional. The method, boiled down:
as §2

The test system of assay [11] is Jurkat. In words: Cell cycle arrest in human Jurkat E6-1 cells assessed as accumulation at S phase at 48 uM after 24 hrs by FACS flow cytometry. It counts as functional. In outline:
as §4

Assay [12] relates to Jurkat. Kind of assay: Cell cycle arrest in human Jurkat E6-1 cells assessed as accumulation at G2/M phase at 48 uM after 24 hrs by FACS flow cytometry. Format: functional. In outline:
as §3

In assay [13] the test system is Jurkat. In words: Cell cycle arrest in human Jurkat E6-1 cells assessed as accumulation at G2/M phase at 10 uM after 24 hrs by FACS flow cytometry. Format: functional. The method, boiled down: as §2
Assay [14] concerns Jurkat. Kind of assay: Cell cycle arrest in human Jurkat E6-1 cells assessed as accumulation at G0/G1 phase at 10 uM after 24 hrs by FACS flow cytometry. It counts as functional. In outline: as §2
In assay [15] the test system is Jurkat. Kind of assay: Cell cycle arrest in human Jurkat E6-1 cells assessed as accumulation at S phase at 10 uM after 24 hrs by FACS flow cytometry. Format: functional. The method, boiled down: as §3
Assay [16] concerns Jurkat. In words: Cell cycle arrest in human Jurkat E6-1 cells assessed as accumulation at G2/M phase at 13 uM after 24 hrs by FACS flow cytometry. Format: functional. The method, boiled down: as §2
Assay [17] relates to Jurkat. Kind of assay: Cell cycle arrest in human Jurkat E6-1 cells assessed as accumulation at S phase at 13 uM after 24 hrs by FACS flow cytometry. Format: functional. In outline:
as §3

Assay [18] has as its system Jurkat. Kind of assay: Cell cycle arrest in human Jurkat E6-1 cells assessed as accumulation at G0/G1 phase at 13 uM after 24 hrs by FACS flow cytometry. It counts as functional. The method, boiled down: as §2
For assay [19], the system named is Jurkat. Kind of assay: Cell cycle arrest in human Jurkat E6-1 cells assessed as accumulation at G2/M phase at 7.5 uM after 24 hrs by FACS flow cytometry. Format: functional. The method, boiled down: as §3
Assay [20] concerns Jurkat. In words: Cell cycle arrest in human Jurkat E6-1 cells assessed as accumulation at S phase at 7.5 uM after 24 hrs by FACS flow cytometry. It counts as functional. The method, boiled down:
as §4

For assay [21], the system named is Jurkat. In words: Cell cycle arrest in human Jurkat E6-1 cells assessed as accumulation at G0/G1 phase at 7.5 uM after 24 hrs by FACS flow cytometry. It counts as functional. The method, boiled down:
as §2

For assay [22], the system named is Jurkat. In words: Cell cycle arrest in human Jurkat E6-1 cells assessed as accumulation at S phase at 1.7 uM after 24 hrs by FACS flow cytometry. Format: functional. In outline:
as §3

Assay [23] concerns M21. In words: Induction of DNA damage response in human M21 cells assessed as phosphorylation of H2AX into gammaH2AX at IC50 after 24 hrs by DAPI staining-based immunofluorescence assay. Format: functional, cell-based. The method, boiled down: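 M21 cells (1 × 10^5) on fibronectin-coated coverslips, grown 24 h, then exposed to agent for 24 h at 37 °C; 0.5% DMSO control. Fixed with 3.7% formaldehyde and permeabilized with 0.1% saponin/3% BSA. Probed with mouse anti-H2AX pS139 antibody for 2 h at room temperature. Nuclei counterstained with DAPI; nuclear γH2AX foci viewed by epifluorescence microscopy.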

The test system of assay [24] is Jurkat. In words: Cell cycle arrest in human Jurkat E6-1 cells assessed as accumulation at G2/M phase at 1.7 uM after 24 hrs by FACS flow cytometry. Format: functional. In outline:
as §2

The test system of assay [25] is HT-1080. Kind of assay: Antitumor activity against human HT1080 cells xenografted in chicken chorioallantoic membrane assessed as inhibition of tumor growth at 30 ug per egg, iv administered on day 11 measured on day 17 by CAM assay. It counts as functional. The method, boiled down:
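HT-1080 fibrosarcoma cells (3.5 × 105/egg) were applied onto freshly exposed CAM of fertilized chicken eggs. On day 11, drug from a DMSO stock was diluted in Cremophor EL/99% ethanol/PBS (1/1/14 v/v) and 100 μL was injected into a vein under the CAM. Groups of 10–12 eggs were kept to day 17, embryos were euthanized at 4 °C for ≥4 h, and tumor wet weight was recorded.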

Assay [26] concerns Jurkat. Kind of assay: Cell cycle arrest in human Jurkat E6-1 cells assessed as accumulation at G0/G1 phase at 1.7 uM after 24 hrs by FACS flow cytometry. Format: functional. In outline:
as §2

The IC50 is the midpoint of a concentration-inhibition curve. Low readings indicate higher potency, high ones lower potency. The TGI is how far tumour growth fell short of that in controls.

Calls of active or inactive are those of the source. No cut-off for these calls is given here.

For `Cc1ccccc1OS(=O)(=O)c1cccc(NC(=O)NCCCCl)c1`, the IC50 in [1] came out at 27 µM; in assay [5] it was 21 µM; in assay [6], 29 µM. Further, the values for the Activity in assay [2], in [3] and in assay [4] were 43%, 19% and 38%, respectively.

In the case of `CCc1ccccc1NS(=O)(=O)c1ccc(NC(=O)NCCCl)cc1`, the Activity was 41% in assay [7], 16% in assay [8] and 43% in [9]. Further, the IC50 in [1] was 33 µM; in [5], 40 µM; in [6], 68 µM.

Turning to `Cc1ccccc1NS(=O)(=O)c1ccc(NC(=O)NCCCl)cc1`, the Activity in assay [10] turned out to be 45%; in [11], 35%; in assay [12], 20%. Also, the half-inhibitory concentration (IC50) worked out at 55 µM in [5] and 63 µM in assay [6].

Regarding `CCCc1ccccc1NS(=O)(=O)c1cccc(NC(=O)NCCCl)c1`, the results for the Activity in assay [13], in assay [14] and in assay [15] were 19%, 42% and 39%, respectively. The IC50 is 16 µM in assay [1], 15 µM in assay [5] and 17 µM in [6].

`CCCc1ccccc1OS(=O)(=O)c1cccc(NC(=O)NCCCl)c1`: the Activity turned out to be 17% in assay [16], 36% in assay [17] and 47% in assay [18]. Further, the IC50 in assay [5] came to 15 µM; in assay [6], 17 µM.

As for `O=C(NCCCl)Nc1cccc(S(=O)(=O)Oc2ccc(O)cc2)c1`, the Activity in assay [19] amounted to 22%; in assay [20], 54%; in assay [21] it was 24%. Moreover, the half-maximal inhibitory concentration (IC50) in assay [1] turned out to be 87 µM; in assay [5], 120 µM; in assay [6], 73 µM.

On to `CCCc1ccccc1OS(=O)(=O)c1ccc(NC(=O)NCCCl)cc1`, for which the Activity in assay [22] worked out at 73%; in assay [24], 11%; in [26], 16%. The result in assay [23] was Active. Further, the TGI in assay [25] is on record as 49%. The figures for the IC50 in [1], in assay [5] and in assay [6] were 3.6 µM, 2.5 µM and 2.1 µM, respectively.

The values are drawn from ChEMBL document CHEMBL2163200, “Synthesis, biological evaluation, and structure-activity relationships of novel substituted N-phenyl ureidobenzenesulfonate derivatives blocking cell cycle progression in S-phase and inducing DNA double-strand breaks” (J Med Chem, 2012).
